As usually defined, the EC50 is the concentration needed to bring the measured effect to its halfway point. Lower therefore signals higher potency in that assay.

A short description of experiment [1]: Agonist activity at rat mGlu7 loop beta10-alpha7 region.
Experiment [2] concerns the target Metabotropic glutamate receptor 7 (Rattus norvegicus, UniProt P35400, K60A). In words: Agonist activity at rat mGlu7 K60A mutant.
The target of experiment [3] is Metabotropic glutamate receptor 4 (Rattus norvegicus, UniProt P31423, S160D). In words: Agonist activity against rat mGlu4 S160D mutant.
Experiment [4] has as its target Metabotropic glutamate receptor 4 (Rattus norvegicus, UniProt P31423, S160A). In words: Agonist activity against rat mGlu4 S160A mutant.
A short description of experiment [5]: Agonist activity at rat mGlu7 D314A mutant.
Experiment [6] in a line: Agonist activity at rat mGlu7 Q258R/D262/R263 mutant.
In experiment [7] the target is Metabotropic glutamate receptor 4 (Rattus norvegicus, UniProt P31423). The experiment can be described thus: Agonist activity against wild type rat mGlu4. Type of experiment: functional.
Experiment [8] is described as follows: Agonist activity at rat mGlu7 S229A mutant.
Experiment [9] is described as follows: Agonist activity at rat mGlu4 R258Q/D262/R263 mutant.
Experiment [10] concerns the target Metabotropic glutamate receptor 4 (Rattus norvegicus, UniProt P31423, R60A). The experiment can be described thus: Agonist activity against rat mGlu4 R60A mutant.
Experiment [11] is described as follows: Agonist activity at rat mGlu4 loop beta-10-alpha7 region.
The target in experiment [12] is Metabotropic glutamate receptor 4 (Rattus norvegicus, UniProt P31423, R258A). In words: Agonist activity at rat mGlu4 R258A mutant.
Experiment [13] deals with Metabotropic glutamate receptor 7 (Rattus norvegicus, UniProt P35400, N74A). In words: Agonist activity at rat mGlu7 N74A mutant.
In experiment [14] the target is Metabotropic glutamate receptor 4 (Rattus norvegicus, UniProt P31423, K74A). In words: Agonist activity against rat mGlu4 K74A mutant.
Experiment [15] concerns the target Metabotropic glutamate receptor 7 (Rattus norvegicus, UniProt P35400, N74K). The experiment can be described thus: Agonist activity at rat mGlu7 N74K mutant.
For experiment [16], the target named is Metabotropic glutamate receptor 7 (Rattus norvegicus, UniProt P35400). In words: Agonist activity at wild type rat mGlu7. The class given is functional. In a few lines:
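HEK293 cells were transiently transfected by electroporation with rat mGlu7 plasmid plus chimeric Gqα9 to couple to phospholipase C. They were grown in DMEM with 10% FBS on polyornithine-coated wells at 150 000 cells/well.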

Chain of Metabotropic glutamate receptor 7 (Rattus norvegicus, UniProt P35400, N74A) (P35400 35-915 N74A limits assumed): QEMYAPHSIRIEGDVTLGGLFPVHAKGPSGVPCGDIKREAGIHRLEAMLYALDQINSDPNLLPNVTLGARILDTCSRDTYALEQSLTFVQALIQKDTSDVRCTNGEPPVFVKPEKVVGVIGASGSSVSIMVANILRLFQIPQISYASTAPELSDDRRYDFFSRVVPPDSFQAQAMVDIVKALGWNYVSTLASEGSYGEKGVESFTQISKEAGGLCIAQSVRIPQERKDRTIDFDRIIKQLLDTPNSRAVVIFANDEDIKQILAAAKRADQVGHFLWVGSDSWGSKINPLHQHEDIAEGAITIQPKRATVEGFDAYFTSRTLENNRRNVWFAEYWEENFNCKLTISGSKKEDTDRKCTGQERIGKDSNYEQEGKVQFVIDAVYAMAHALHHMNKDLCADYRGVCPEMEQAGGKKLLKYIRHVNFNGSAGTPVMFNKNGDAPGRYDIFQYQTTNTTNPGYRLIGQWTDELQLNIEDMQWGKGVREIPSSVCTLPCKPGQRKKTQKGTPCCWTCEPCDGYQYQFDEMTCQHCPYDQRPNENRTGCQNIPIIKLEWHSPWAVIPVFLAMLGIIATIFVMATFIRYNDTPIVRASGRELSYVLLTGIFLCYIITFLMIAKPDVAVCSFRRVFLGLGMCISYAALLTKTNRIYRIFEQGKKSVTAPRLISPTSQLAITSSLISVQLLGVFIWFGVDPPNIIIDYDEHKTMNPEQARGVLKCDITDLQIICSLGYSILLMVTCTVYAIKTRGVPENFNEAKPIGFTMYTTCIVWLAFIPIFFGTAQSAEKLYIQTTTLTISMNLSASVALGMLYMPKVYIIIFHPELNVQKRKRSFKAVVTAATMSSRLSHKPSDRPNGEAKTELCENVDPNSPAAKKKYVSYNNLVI
Chain of Metabotropic glutamate receptor 7 (Rattus norvegicus, UniProt P35400, K60A) (P35400 35-915 K60A limits assumed): as the sequence (P35400 35-915 N74A limits assumed) above, with K26A, A40N counted along it
Chain of Metabotropic glutamate receptor 4 (Rattus norvegicus, UniProt P31423) (P31423 whole entry): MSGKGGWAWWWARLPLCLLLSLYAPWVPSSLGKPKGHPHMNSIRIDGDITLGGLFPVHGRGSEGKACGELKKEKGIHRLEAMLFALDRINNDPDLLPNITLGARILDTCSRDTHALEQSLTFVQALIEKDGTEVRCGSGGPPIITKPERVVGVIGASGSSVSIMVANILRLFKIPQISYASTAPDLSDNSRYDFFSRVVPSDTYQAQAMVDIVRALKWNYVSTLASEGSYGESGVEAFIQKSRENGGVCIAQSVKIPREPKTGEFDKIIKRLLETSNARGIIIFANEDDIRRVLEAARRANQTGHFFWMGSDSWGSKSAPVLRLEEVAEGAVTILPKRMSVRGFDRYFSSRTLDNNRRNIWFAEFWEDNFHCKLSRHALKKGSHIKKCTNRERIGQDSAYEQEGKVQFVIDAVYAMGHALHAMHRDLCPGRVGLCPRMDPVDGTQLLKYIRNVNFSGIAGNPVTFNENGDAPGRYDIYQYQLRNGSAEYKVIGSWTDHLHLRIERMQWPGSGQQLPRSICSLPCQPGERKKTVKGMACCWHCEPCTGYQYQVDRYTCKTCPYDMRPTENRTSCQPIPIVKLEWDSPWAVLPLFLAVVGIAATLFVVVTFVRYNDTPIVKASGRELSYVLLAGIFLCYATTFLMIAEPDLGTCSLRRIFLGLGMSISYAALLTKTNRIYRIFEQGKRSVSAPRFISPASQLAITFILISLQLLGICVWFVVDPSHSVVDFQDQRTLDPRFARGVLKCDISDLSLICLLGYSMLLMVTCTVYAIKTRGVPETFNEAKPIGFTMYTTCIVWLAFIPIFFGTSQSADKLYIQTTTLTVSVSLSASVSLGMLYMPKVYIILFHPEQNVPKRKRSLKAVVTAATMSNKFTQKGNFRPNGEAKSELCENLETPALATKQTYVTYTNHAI
Chain of Metabotropic glutamate receptor 4 (Rattus norvegicus, UniProt P31423, S160A) (P31423 33-912 S160A limits assumed): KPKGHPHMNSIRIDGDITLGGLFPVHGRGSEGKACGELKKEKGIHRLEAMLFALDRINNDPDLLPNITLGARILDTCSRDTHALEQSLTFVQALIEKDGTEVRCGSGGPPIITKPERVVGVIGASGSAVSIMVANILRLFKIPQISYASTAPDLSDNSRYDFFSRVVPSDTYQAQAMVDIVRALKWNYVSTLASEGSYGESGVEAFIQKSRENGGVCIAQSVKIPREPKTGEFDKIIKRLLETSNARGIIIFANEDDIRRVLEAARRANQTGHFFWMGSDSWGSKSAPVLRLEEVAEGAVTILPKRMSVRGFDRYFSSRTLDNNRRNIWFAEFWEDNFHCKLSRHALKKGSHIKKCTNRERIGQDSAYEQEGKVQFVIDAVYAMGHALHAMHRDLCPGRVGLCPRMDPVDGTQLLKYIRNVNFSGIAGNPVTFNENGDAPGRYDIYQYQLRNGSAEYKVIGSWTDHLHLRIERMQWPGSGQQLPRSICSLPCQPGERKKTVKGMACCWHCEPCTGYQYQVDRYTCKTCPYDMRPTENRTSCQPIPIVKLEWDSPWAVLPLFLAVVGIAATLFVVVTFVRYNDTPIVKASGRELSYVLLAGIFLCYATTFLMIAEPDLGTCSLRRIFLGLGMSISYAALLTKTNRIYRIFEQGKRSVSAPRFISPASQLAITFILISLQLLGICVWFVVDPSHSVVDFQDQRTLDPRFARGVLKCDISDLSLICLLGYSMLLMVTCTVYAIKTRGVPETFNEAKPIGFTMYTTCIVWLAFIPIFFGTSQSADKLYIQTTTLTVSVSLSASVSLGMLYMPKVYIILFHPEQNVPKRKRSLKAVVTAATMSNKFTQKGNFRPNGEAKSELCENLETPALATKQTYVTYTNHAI
Chain of Metabotropic glutamate receptor 7 (Rattus norvegicus, UniProt P35400) (P35400 whole entry): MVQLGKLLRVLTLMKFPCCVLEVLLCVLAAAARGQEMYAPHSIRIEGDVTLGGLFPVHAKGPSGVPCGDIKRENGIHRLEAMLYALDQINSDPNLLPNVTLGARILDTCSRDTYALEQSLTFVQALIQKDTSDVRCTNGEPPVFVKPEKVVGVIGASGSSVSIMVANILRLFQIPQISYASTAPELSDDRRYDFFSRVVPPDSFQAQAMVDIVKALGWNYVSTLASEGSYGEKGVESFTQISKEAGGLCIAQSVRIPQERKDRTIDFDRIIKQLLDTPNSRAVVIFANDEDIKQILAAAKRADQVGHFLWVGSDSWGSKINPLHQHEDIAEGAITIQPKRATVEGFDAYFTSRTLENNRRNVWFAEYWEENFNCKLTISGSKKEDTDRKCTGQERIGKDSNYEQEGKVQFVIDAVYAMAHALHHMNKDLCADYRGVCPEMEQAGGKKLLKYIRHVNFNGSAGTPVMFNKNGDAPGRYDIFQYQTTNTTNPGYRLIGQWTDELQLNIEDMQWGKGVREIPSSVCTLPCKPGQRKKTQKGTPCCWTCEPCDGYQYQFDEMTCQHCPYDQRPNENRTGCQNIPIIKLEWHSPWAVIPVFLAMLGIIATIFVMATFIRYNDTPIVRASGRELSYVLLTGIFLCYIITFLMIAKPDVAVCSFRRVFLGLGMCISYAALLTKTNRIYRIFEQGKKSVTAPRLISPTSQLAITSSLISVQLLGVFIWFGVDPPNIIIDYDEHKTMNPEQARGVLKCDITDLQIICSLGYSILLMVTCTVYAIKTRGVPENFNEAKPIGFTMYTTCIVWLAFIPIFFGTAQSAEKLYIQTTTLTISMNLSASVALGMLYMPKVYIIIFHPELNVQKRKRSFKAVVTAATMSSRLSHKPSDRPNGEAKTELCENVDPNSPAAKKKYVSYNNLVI
Chain of Metabotropic glutamate receptor 4 (Rattus norvegicus, UniProt P31423, R60A) (P31423 33-912 R60A limits assumed): as the sequence (P31423 33-912 S160A limits assumed) above, with R28A, A128S counted along it
Chain of Metabotropic glutamate receptor 4 (Rattus norvegicus, UniProt P31423, R258A) (P31423 33-912 R258A limits assumed): as the sequence (P31423 33-912 S160A limits assumed) above, with A128S, R226A counted along it
Chain of Metabotropic glutamate receptor 4 (Rattus norvegicus, UniProt P31423, S160D) (P31423 33-912 S160D limits assumed): as the sequence (P31423 33-912 S160A limits assumed) above, with A128D counted along it
Chain of Metabotropic glutamate receptor 7 (Rattus norvegicus, UniProt P35400, N74K) (P35400 35-915 N74K limits assumed): as the sequence (P35400 35-915 N74A limits assumed) above, with A40K counted along it
Chain of Metabotropic glutamate receptor 4 (Rattus norvegicus, UniProt P31423, K74A) (P31423 33-912 K74A limits assumed): as the sequence (P31423 33-912 S160A limits assumed) above, with K42A, A128S counted along it

With `N[C@@H](CCP(=O)(O)O)C(=O)O`, the EC50 is 45 µM in experiment [1]; 1980 µM in [2]; 12.3 µM in experiment [3]; 2.66 µM in experiment [4]; over 1000 µM in experiment [5]; over 100 µM in experiment [6]. For the same compound, the EC50 in [7] came out at 0.343 µM; in experiment [8], 182 µM; in experiment [9], 11.1 µM; in experiment [10], 1.16 µM; in experiment [11], 0.505 µM; in experiment [12], 1.87 µM. The EC50 in [13] was over 100 µM; in experiment [14], 0.23 µM; in experiment [15], 10.5 µM; in experiment [16] it was over 100 µM.

The values are drawn from ChEMBL document CHEMBL5523707, “Novel Inhibitory Site Revealed by XAP044 Mode of Action on the Metabotropic Glutamate 7 Receptor Venus Flytrap Domain” (J Med Chem, 2024).
